# Test results taken from ChEMBL document CHEMBL5696444 (Nat Commun, 2017).
# Activity calls are given as the source filed them. The rule behind the calls is not given here.
# What was measured:
# [1] = tested on: HCT-116; test: Induction of apoptosis in human HCT-116 cells assessed as viable cells at 0.5 uM incubated for > 6 hrs by annexin V/PI staining based analysis (Rvb=90.04%); format: functional; details: read-out: Activity
# [2] = tested on: HCT-116; test: Induction of apoptosis in human HCT-116 cells assessed as late apoptosis at 0.5 uM incubated for > 6 hrs by annexin V/PI staining based analysis (Rvb=6.12%); format: functional
# [3] = target: Dual specificity protein kinase CLK1 (Homo sapiens) (UniProt P49759); test: Inhibition of CLK1 (unknown origin) at 123 nM in the presence of ATP by Kinome scan method relative to control; details: time > 6.0 hrs
# [4] = target: Aurora kinase B (Homo sapiens) (UniProt Q96GD4); test: Inhibition of AURKB (unknown origin) at 100 nM in the presence of ATP by Kinome scan method relative to control
# [5] = target: Cyclin-dependent kinase 5/CDK5 activator 1 (Homo sapiens) (UniProt Q00535+Q15078); test: Inhibition of CDK5/p25 (unknown origin) at 1000 nM in the presence of ATP by Kinome scan method relative to control; format: protein-complex assay
# [6] = target: Serine/threonine-protein kinase Chk1 (Homo sapiens) (UniProt O14757); test: Inhibition of CHEK1 (unknown origin) at 100 nM in the presence of ATP by Kinome scan method relative to control
# [7] = target: Serine/threonine-protein kinase Chk2 (Homo sapiens) (UniProt O96017); test: Inhibition of CHEK2 (unknown origin) at 100 nM in the presence of ATP by Kinome scan method relative to control
# [8] = target: Casein kinase I isoform delta (Homo sapiens) (UniProt P48730); test: Inhibition of CSNK1D (unknown origin) at 100 nM in the presence of ATP by Kinome scan method relative to control
# [9] = target: Glycogen synthase kinase-3 beta (Homo sapiens) (UniProt P49841); test: Inhibition of GSK3B (unknown origin) at 100 nM in the presence of ATP by Kinome scan method relative to control
# [10] = target: Mast/stem cell growth factor receptor Kit (Homo sapiens) (UniProt P10721); test: Inhibition of KIT (unknown origin) at 100 nM in the presence of ATP by Kinome scan method relative to control
# [11] = target: Dual specificity mitogen-activated protein kinase kinase 2 (Homo sapiens) (UniProt P36507); test: Inhibition of MAP2K2 (unknown origin) at 100 nM in the presence of ATP by Kinome scan method relative to control
# [12] = target: Mitogen-activated protein kinase 1 (Homo sapiens) (UniProt P28482); test: Inhibition of MAPK1 (unknown origin) at 100 nM in the presence of ATP by Kinome scan method relative to control
# [13] = target: Hepatocyte growth factor receptor (Homo sapiens) (UniProt P08581); test: Inhibition of MET (unknown origin) at 1000 nM in the presence of ATP by Kinome scan method relative to control
# [14] = target: Serine/threonine-protein kinase pim-1 (Homo sapiens) (UniProt P11309); test: Inhibition of PIM1 (unknown origin) at 1000 nM in the presence of ATP by Kinome scan method relative to control
# [15] = target: Serine/threonine-protein kinase PLK1 (Homo sapiens) (UniProt P53350); test: Inhibition of PLK1 (unknown origin) at 100 nM in the presence of ATP by Kinome scan method relative to control
# [16] = target: Protein kinase C theta type (Homo sapiens) (UniProt Q04759); test: Inhibition of PRKCQ (unknown origin) at 1000 nM in the presence of ATP by Kinome scan method relative to control
# [17] = target: Focal adhesion kinase 1 (Homo sapiens) (UniProt Q05397); test: Inhibition of PTK2 (unknown origin) at 1000 nM in the presence of ATP by Kinome scan method relative to control
# [18] = target: Proto-oncogene tyrosine-protein kinase ROS (Homo sapiens) (UniProt P08922); test: Inhibition of ROS1 (unknown origin) at 100 nM in the presence of ATP by Kinome scan method relative to control
# [19] = target: Ribosomal protein S6 kinase beta-1 (Homo sapiens) (UniProt P23443); test: Inhibition of RPS6KB1 (unknown origin) at 1000 nM in the presence of ATP by Kinome scan method relative to control
# [20] = target: Proto-oncogene tyrosine-protein kinase Src (Homo sapiens) (UniProt P12931); test: Inhibition of SRC (unknown origin) at 100 nM in the presence of ATP by Kinome scan method relative to control
# [21] = target: CDK7/Cyclin H/MNAT1 (Homo sapiens) (UniProt P51946+P50613+P51948); test: Inhibition of CDK7/cyclin H/MNAT1 (unknown origin) at 100 nM in the presence of ATP by Kinome scan method relative to control; format: protein-complex assay
# [22] = target: Dual specificity protein kinase CLK1 (Homo sapiens) (UniProt P49759); test: Inhibition of CLK1 (unknown origin) in human HCT-116 cells assessed as increase in CLK1 protein level at 0.5 to 0.1 uM incubated for 6 hrs by immunoblot analysis; format: cell-based; details: dose 0.5-0.1 µM
# Summary of the method: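 HCT116 cells were treated for 3 or 6 h and lysed in SDS sample buffer (Tris-HCl pH 6.8), then boiled for 5 min. Lysates were run on 5–15% or 4–12% gradient gels and transferred to nitrocellulose or PVDF. Blots were blocked in milk or BSA/TBS-T and probed overnight at 4 °C with anti-phospho-SR (1H4, 1/1000), anti-SR, anti-CLK1 or anti-CLK3 antibodies, with GAPDH as loading control.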
# [23] = tested on: HCT-116; test: Induction of cell cycle arrest in human HCT-116 cells assessed as S phase at 0.5 uM incubated for 6 hrs by flow cytometry analysis (Rvb=39.3%); format: functional
# [24] = tested on: HCT-116; test: Induction of cell cycle arrest in human HCT-116 cells assessed as sub G0/G1 phase at 5 uM incubated for 6 hrs by flow cytometry analysis (Rvb=1.6%); format: functional
# [25] = tested on: HCT-116; test: Induction of cell cycle arrest in human HCT-116 cells assessed as G2/M phase at 5 uM incubated for 24 hrs by flow cytometry analysis (Rvb=17.9%); format: functional
# [26] = target: Dual specificity protein kinase CLK1 (Homo sapiens) (UniProt P49759); test: Inhibition of CLK (unknown origin) in human 184-hTERT cells assessed as induction in alternative splicing effect in CDC6-RARA level incubated for 6 hrs by RT-PCR analysis; format: cell-based; details: dose 0.2-5 µM
# Summary of the method: (§1)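 Cells exposed to graded T3 concentrations for 6 h (chosen to avoid cytotoxicity), with a DMSO vehicle control. Total RNA was reverse-transcribed with oligo-dT primers. Targeted splice or conjoined-gene products were quantified by real-time qPCR or by targeted next-generation sequencing. Conjoined-gene isoform expression was normalized to a sequenced housekeeping gene.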
# [27] = target: Dual specificity protein kinase CLK1 (Homo sapiens) (UniProt P49759); test: Inhibition of CLK (unknown origin) in human 184-hTERT cells assessed as induction in alternative splicing effect in MRPS10-GUCA1B level incubated for 6 hrs by RT-PCR analysis; format: cell-based; details: dose 0.2-5 µM; summary of the method: as §1
# [28] = target: Dual specificity tyrosine-phosphorylation-regulated kinase 1A (Homo sapiens, UniProt Q13627); test: Inhibition of DYRK1A (unknown origin) using ULight-MBP peptide as substrate incubated for 10 mins in presence of ATP incubated for 45 mins by LANCE Ultra kinase assay
# Dual specificity protein kinase CLK1 (Homo sapiens), sequence (P49759 whole entry, looked up, canonical isoform): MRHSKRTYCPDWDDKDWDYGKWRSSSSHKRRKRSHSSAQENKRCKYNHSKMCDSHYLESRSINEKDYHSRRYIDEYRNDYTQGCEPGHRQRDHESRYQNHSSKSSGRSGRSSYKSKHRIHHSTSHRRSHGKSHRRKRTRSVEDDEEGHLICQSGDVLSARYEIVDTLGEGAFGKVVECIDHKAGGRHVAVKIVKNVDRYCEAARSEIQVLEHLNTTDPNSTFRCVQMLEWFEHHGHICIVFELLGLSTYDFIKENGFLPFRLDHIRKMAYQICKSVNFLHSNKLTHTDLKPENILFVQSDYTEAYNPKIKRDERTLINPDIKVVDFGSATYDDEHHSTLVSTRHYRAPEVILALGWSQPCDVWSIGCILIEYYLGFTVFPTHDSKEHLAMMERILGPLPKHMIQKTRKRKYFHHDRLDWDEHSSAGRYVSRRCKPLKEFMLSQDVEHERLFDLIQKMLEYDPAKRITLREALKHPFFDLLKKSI
# Mast/stem cell growth factor receptor Kit (Homo sapiens), sequence (P10721 whole entry): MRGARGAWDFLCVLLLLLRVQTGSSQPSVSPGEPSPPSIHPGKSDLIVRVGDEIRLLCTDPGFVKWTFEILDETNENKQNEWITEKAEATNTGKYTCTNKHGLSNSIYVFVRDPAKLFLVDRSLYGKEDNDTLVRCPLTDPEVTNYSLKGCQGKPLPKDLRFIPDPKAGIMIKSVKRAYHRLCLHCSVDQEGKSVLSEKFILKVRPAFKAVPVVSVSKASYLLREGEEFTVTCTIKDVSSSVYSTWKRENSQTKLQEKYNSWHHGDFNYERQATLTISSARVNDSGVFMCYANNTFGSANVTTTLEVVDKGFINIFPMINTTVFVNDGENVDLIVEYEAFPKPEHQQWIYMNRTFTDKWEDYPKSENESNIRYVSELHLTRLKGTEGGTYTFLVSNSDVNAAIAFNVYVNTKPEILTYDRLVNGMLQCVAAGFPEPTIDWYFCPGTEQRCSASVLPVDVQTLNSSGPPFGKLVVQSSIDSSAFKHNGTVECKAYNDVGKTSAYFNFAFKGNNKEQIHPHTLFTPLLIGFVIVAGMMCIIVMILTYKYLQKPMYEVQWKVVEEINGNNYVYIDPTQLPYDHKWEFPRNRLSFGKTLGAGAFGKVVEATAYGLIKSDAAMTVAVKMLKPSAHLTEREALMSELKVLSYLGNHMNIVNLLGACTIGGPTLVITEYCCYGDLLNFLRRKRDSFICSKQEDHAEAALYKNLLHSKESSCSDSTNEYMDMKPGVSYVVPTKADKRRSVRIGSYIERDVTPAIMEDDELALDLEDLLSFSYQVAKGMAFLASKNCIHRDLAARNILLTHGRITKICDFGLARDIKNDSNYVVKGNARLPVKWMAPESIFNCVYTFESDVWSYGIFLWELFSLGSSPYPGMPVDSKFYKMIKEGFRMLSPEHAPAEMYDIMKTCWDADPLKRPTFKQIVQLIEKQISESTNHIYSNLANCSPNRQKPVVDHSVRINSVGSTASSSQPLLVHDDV
# Casein kinase I isoform delta (Homo sapiens), sequence (P48730 whole entry, looked up, canonical isoform): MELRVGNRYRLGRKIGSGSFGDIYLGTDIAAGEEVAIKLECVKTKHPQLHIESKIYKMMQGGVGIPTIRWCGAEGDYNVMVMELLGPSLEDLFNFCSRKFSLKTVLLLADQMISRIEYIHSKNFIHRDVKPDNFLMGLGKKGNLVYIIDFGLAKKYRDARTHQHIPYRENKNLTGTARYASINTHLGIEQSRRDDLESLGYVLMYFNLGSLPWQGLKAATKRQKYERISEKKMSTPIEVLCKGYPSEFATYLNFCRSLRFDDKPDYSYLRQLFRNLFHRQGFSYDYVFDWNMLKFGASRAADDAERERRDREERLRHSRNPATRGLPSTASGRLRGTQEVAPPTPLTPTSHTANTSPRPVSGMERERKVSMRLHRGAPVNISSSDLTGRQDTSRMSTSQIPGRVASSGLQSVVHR
# Mitogen-activated protein kinase 1 (Homo sapiens), sequence (P28482 whole entry): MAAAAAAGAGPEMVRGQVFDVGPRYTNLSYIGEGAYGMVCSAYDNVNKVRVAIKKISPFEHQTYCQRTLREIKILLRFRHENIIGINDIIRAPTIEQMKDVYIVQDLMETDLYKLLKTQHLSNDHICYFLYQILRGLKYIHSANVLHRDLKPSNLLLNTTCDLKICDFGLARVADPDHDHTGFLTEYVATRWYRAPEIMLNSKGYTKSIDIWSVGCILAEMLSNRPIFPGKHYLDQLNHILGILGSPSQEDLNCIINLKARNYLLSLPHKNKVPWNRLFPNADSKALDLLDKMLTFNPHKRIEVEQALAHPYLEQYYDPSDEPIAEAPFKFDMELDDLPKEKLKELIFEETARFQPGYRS
# Hepatocyte growth factor receptor (Homo sapiens), sequence (P08581 whole entry): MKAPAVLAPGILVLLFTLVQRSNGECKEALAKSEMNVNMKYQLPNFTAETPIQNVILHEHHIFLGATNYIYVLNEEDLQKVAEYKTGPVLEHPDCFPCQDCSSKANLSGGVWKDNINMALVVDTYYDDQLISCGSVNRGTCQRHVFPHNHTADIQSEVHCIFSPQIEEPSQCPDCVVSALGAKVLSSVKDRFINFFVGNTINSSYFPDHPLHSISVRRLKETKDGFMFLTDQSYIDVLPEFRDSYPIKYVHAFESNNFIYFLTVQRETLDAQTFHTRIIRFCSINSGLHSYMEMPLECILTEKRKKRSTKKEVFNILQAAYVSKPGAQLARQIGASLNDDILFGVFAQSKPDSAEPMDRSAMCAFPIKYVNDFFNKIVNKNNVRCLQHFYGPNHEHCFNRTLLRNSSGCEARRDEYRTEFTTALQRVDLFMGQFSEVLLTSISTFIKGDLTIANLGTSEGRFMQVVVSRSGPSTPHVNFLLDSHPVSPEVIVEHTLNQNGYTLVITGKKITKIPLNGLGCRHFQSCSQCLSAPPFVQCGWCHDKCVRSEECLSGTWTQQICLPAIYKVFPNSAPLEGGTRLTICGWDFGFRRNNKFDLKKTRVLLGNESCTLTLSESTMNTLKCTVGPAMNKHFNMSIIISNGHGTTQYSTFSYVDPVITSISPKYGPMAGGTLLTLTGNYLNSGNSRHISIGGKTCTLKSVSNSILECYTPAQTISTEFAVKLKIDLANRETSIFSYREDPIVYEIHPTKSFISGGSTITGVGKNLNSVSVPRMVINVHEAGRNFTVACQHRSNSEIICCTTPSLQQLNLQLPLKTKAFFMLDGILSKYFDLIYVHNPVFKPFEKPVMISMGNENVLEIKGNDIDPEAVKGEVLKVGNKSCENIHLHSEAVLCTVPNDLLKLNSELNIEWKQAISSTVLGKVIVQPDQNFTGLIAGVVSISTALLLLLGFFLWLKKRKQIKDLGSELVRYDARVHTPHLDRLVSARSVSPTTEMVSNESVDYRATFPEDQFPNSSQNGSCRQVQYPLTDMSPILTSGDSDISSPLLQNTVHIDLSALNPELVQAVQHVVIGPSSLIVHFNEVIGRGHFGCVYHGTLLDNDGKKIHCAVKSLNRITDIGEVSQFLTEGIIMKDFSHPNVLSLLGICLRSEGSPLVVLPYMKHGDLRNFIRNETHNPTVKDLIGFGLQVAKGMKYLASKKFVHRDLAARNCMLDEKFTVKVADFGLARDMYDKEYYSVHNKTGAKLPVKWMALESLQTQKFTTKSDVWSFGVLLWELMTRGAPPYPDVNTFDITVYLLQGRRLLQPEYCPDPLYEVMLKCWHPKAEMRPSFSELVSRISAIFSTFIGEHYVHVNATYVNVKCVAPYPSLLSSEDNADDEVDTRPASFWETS
# Focal adhesion kinase 1 (Homo sapiens), sequence (Q05397 2-1052 limits assumed): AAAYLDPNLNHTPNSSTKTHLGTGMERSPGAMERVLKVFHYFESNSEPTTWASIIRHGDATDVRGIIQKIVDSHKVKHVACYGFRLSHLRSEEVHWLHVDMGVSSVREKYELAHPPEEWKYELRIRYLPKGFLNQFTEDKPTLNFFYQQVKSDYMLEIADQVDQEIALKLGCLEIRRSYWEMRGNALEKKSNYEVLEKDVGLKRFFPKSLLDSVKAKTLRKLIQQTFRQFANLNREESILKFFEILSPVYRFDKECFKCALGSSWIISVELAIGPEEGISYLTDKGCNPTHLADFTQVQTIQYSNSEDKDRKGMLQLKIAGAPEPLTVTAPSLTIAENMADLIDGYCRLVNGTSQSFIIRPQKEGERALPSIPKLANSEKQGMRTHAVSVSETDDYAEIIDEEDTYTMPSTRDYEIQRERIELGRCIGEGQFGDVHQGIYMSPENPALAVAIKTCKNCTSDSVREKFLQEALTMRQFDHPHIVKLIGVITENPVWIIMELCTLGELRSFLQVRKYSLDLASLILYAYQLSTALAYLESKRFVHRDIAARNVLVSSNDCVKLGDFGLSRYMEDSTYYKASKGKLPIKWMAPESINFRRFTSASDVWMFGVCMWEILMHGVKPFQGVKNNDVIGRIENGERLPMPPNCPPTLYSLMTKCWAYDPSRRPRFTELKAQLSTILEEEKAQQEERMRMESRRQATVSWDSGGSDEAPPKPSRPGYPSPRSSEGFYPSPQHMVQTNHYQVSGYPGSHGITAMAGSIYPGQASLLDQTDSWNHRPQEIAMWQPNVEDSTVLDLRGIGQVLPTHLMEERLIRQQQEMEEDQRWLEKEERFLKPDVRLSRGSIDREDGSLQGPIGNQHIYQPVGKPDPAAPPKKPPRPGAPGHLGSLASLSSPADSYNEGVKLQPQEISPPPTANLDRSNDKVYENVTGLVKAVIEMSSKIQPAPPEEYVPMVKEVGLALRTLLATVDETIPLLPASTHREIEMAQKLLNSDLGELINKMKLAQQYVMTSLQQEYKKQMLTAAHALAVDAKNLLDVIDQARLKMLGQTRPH
# Dual specificity mitogen-activated protein kinase kinase 2 (Homo sapiens), sequence (P36507 whole entry): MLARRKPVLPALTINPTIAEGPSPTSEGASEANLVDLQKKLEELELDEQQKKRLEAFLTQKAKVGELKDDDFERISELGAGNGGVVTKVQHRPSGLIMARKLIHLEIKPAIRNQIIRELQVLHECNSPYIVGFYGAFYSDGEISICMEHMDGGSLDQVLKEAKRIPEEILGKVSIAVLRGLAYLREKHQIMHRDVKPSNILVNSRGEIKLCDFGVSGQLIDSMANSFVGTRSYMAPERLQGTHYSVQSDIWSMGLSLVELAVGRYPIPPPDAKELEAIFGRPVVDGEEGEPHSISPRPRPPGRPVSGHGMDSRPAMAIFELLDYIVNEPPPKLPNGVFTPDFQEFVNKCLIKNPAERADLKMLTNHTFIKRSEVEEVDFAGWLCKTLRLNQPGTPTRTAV
smiles,measurement,setting,value
CN1CCN(C(=O)C(C)(C)c2ccc(C(=O)Nc3cn4cc(-c5ccncc5)ccc4n3)cc2)CC1 [T3-CLK],viability at 0.5 µM,[1],89.4%
same,Activity,[2],6.85%
same,inhibition,[3],91%
same,inhibition,[4],7%
same,inhibition,[5],1%
same,inhibition,[6],10%
same,inhibition,[7],22%
same,inhibition,[8],-3%
same,inhibition,[9],-3%
same,inhibition,[10],11%
same,inhibition,[11],17%
same,inhibition,[12],3%
same,inhibition,[13],-7%
same,inhibition,[14],11%
same,inhibition,[15],8%
same,inhibition,[16],4%
same,inhibition,[17],-7%
same,inhibition,[18],-4%
same,inhibition,[19],1%
same,inhibition,[20],13%
same,inhibition,[21],1%
same,inhibition,[22],Active
same,Activity,[23],46.9%
same,Activity,[24],2.2%
same,Activity,[25],41.2%
same,inhibition,[26],Dose-Dependent Effect
same,inhibition,[27],Dose-Dependent Effect
same,IC50,[28],260 nM
